Measurements as given in ChEMBL document CHEMBL4177753, “Structural Modification of Natural Product Ganomycin I Leading to Discovery of a α-Glucosidase and HMG-CoA Reductase Dual Inhibitor Improving Obesity and Metabolic Dysfunction in Vivo” (J Med Chem, 2018).
Activity calls are given as the source filed them. The rule behind the calls is not given here.

Tests used:
Mus musculus [1] = experiment: Hypoglycemic activity in antibiotic-treated ob/ob mouse assessed as decrease in HbA1c levels at 3 mg/kg administered daily via oral gavage for 3 weeks; format: functional, organism-based
Summary of the method: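 Male ob/ob mice pretreated three weeks with ampicillin (1 g/L), vancomycin, neomycin, gentamycin and erythromycin. Groups of n = 8 given 3.0 mg/kg/day orally in soybean vehicle versus vehicle. Plasma and hepatic lipids, fasting glucose, OGTT (glucose 2 g/kg after overnight fast) and HbA1c measured.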

Mus musculus [2] = experiment: Hypolipidemic activity in ob/ob mouse assessed as decrease in serum ALT levels at 0.3 to 3 mg/kg administered daily via oral gavage for 31 days; format: functional, organism-based

## CC(C)=CCC/C(C)=C/CCC1=C[C@H](c2ccc(C(C)(C)C)cc2)OC1=O
Mus musculus [1]
  Activity: inactive
Mus musculus [2]
  Activity: Active
